# Experimental data from the RNAGym collection of RNA variant scans (doi:10.1126/science.aae0568).
# Variants at the floor of the assay were thinned out.
# B1: tRNA (parent)
# chain: GUUCCGUUGGCGUAAUGGUAACGCGUCUCCCUCCUAAGGAGAAGACUGCGGGUUCGAGUCCCGUACGGAACG
# Variants of: B1
# Assay: yeast fitness relative to wild type (ratio to wild type); higher = fitter; tRNA-Arg(CCU), competitive growth, 37 C, YPD
# Method in brief: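 Start and end populations of a pooled competition were compared by 100-nucleotide paired-end sequencing of gene amplicons. The Saccharomyces cerevisiae strains carried tRNA-Arg(CCU) gene variants at the native genomic locus, synthesised with a 3% per-site mutation rate at 69 sites, and competed in YPD at 37°C for 24 hours in six parallel replicates. Darwinian fitness relative to wild type was based on the change in genotype frequencies. Genotypes required ≥ 100 starting reads, and estimates < 0.5 were set to 0.5.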
row,Variant,yeast fitness
1,GUUCCGUUGGCGUAAUGGUAACGGGUCUCCCUUCUAAGGAGAAGACUGCGGGUUCGAGUGCCGUACGGAACG [C24G C33U C60G],0.519
2,GUUCCGUUGGCGUAAUGGUAACGGGUCUCUCUCUUAAGGAGAAGACUGCGGGUUCGAGUCCCGUACGGAACG [C24G C30U C34U],≤ 0.5
3,GUUCCGUUGGCGUAAUGGUAACGGGUCUCCCUUCUAAGGAGAAGACUGCGGGUUCGAGUCCCGUUCGGAACG [C24G C33U A65U],≤ 0.5
4,GUUCCGUUGGCGUAAUGGUAACGGGUCUCCCUCUAAAGGAGCAGACUGCGGGUUCGAGUCCCGUAAGGAACG [C24G C34U U35A A42C C66A],≤ 0.5
5,GUUCCGUUGGCGUAAUGGUAACGGGUCUCUCUCCUAAGGAGAAGACUGGGGGUUCGAGUCCCGUACGGAACG [C24G C30U C49G],0.664
6,GUUCCGUUGGCGUAAUGGUAACGGGUCUCCCUUCAAAGGAGAAGACUGCGGGUUCGAGUCGCGUACGGAACG [C24G C33U U35A C61G],≤ 0.5
7,GUUCCGUUGGCGUAAUGGUAACGGGUCUCACUCCUAAGGAGAAGACCGCGGGUUCGAGUCCCGUACGGAACG [C24G C30A U47C],0.586
8,GUUCCGUUGGCGUAAUGGUAACGGGUCUCCCUGCUAAGGAGAAGACUGCGGGUUUGAGUCCCGUACGGAACG [C24G C33G C55U],≤ 0.5
9,GUUCCGUUGGCGUAAUGGUAACGGGUCUCCCUCCUAAGGAGAAGAUUGCGGGUUCGACUCUCGUACGGAACG [C24G C46U G58C C61U],0.597
10,GUUCCGUUGGCGUAAUGGUAACGGGUCUCCCUUCUAAGGAGAGGACUGCGGGUUCGAGUCCCGUACGGAACG [C24G C33U A43G],≤ 0.5
11,GUUCCGUUGGCGUAAUGGUAACGGGUCUCCCUCUUAAGGAGAAGACAGCGGGUUCGAGUCCCGUACGGAACG [C24G C34U U47A],≤ 0.5
12,GUUCCGUUGGCGUAAUGGUAACGGGUCUCUCUCCUAAGGAGAUGACUGCGGGUUCGAGUGCCGUCCGGAACG [C24G C30U A43U C60G A65C],≤ 0.5
13,GUUCCGUUGGCGUAAUGGUAACGGGUCUCCCUCGUAAGGAGAUGACUGCGGGUUCGAGUCCCGUACCGAACG [C24G C34G A43U G67C],≤ 0.5
14,GUUCCGUUGGCGUAAUGGUAACGGGUCUCGCUCCUAAGGAGAAGACUGCGGGUUGGAGUCCCGUACGGAACG [C24G C30G C55G],≤ 0.5
15,GUUCCGUUGGCGUAAUGGUAACGGGUCUCCCUCGUAAGGAGAAGACUGCGGAUUCGAGUCCCGUACGGAACG [C24G C34G G52A],0.602
16,GUUCCGUUGGCGUAAUGGUAACGGGUCUCCUUCCUAAGGAGAGGCCUGCGGGUUCGAGUCCCGAACGGAACG [C24G C31U A43G A45C U64A],≤ 0.5
17,GUUCCGUUGGCGUAAUGGUAACGGGUCUCCUUCCUAAGGACAAGAGUGCGGGUUCGAGUCCCCUACGGAACG [C24G C31U G41C C46G G63C],≤ 0.5
18,GUUCCGUUGGCGUAAUGGUAACGGGUCUCCCUUCUAAGGAGAGGACAGCGGGUUCGAGUCCCGUACGGAACG [C24G C33U A43G U47A],0.682
19,GUUCCGUUGGCGUAAUGGUAACGGGUCUCGCUCCUAAGGAGAAGACUGCGGGUUCGAGUCCCGUACGGAACG [C24G C30G],0.53

row,Variant,yeast fitness
1,GUUCCGUUGGCGUAAUGGUAACGGGUCUCUCUCCUAAGGAGAAGACUGCGGGUUCGAGUCCCGUACGGAACG [C24G C30U],0.553
2,GUUCCGUUGGCGUAAUGGUAACGGGUCUCACUCCUAAGGAGAAGAUUGCGGCUUCGAGUCCCGUACGGAACG [C24G C30A C46U G52C],≤ 0.5
3,GUUCCGUUGGCGUAAUGGUAACGGGUCUCCCUCGUAAGGGGAAGCCUGCGGGUUCGAGUCCCGUAGGGUACG [C24G C34G A40G A45C C66G A69U],0.596
4,GUUCCGUUGGCGUAAUGGUAACGGGUCUCACUCCUAAGGAGAACACCGCGGGUUCGAGACCCGUACGGAACG [C24G C30A G44C U47C U59A],≤ 0.5
5,GUUCCGUUGGCGUAAUGGUAACGGGUCUCCCUCCUAAGGAGAAGAGUGCGGGUUCGAGUCCCGUAUGGAACG [C24G C46G C66U],≤ 0.5
6,GUUCCGUUGGCGUAAUGGUAACGGGUCUCCCUUCUAUGGAGAAGACUGCGGGUUAGAGUCCCGUACGCAACG [C24G C33U A37U C55A G68C],≤ 0.5
7,GUUCCGUUGGCGUAAUGGUAACGGGUCUCCGUACUAAGGAGAAGACUGCCGGUUGGUGUCCUGCACGGAACG [C24G C31G C33A G50C C55G A57U C62U U64C],≤ 0.5
8,GUUCCGUUGGCGUAAUGGUAACGGGUCUCCCUCAAAAGGAGAAGAUUACGGGUUCGAGUGCCGUAUGGAACG [C24G C34A U35A C46U G48A C60G C66U],0.558
9,GUUCCGUUGGCGUAAUGGUAACGGGUCUCCCUUCUAAGGAGAGGACAGCGGGUUCGAGUACCGUACGGAACG [C24G C33U A43G U47A C60A],≤ 0.5
10,GUUCCGUUGGCGUAAUGGUAACGGGUCUCCCUGCUAAGGAGAAGACUGCGGGUUCGAGUCCCAUACGGAACG [C24G C33G G63A],≤ 0.5
11,GUUCCGUUGGCGUAAUGGUAACGGGUCUCUCUCCUAAGGGGAAAACCGCGCGUUCGAGUCCCGUACGGAACG [C24G C30U A40G G44A U47C G51C],≤ 0.5
12,GUUCCGUUGGCGUAAUGGUAACGGGUCUCCCUCUUCAGGAGAAGACUGCGGGUUCGAGUCCCGUACGGAACG [C24G C34U A36C],≤ 0.5
13,GUUCCGUUGGCGUAAUGGUAACGGGUCUCCCUUCUAAGGAGAAGACUGCGGGUUCGAGUCCAGUACGGAGCG [C24G C33U C62A A70G],≤ 0.5
14,GUUCCGUUGGCGUAAUGGUAACGGGUCUCCCUUCUAAGGAGAAGACUGCGGGUUCGAGUCCCGUACGGAACG [C24G C33U],0.646
15,GUUCCGUUGGCGUAAUGGUAACGGGUCUCCCUGCUAAGGAGAAGACUGCGGGUUCGAGUCCCGUACGGAACG [C24G C33G],0.666
16,GUUCCGUUGGCGUAAUGGUAACGGGUCUCUCUCAUAAGGAGAAGACUGCGGGUUCGAGUUCCGUACGGAACG [C24G C30U C34A C60U],≤ 0.5
17,GUUCCGUUGGCGUAAUGGUAACGGGUCUCCCUCCUAAGGAGAAGAGUACGGGUUUGAGUCCCGAACGGCACG [C24G C46G G48A C55U U64A A69C],0.5
18,GUUCCGUUGGCGUAAUGGUAACGGGUCUCUCUCUUAAGGAGAAGACUGCGGGUUAGAGUCCCGUACGGAACG [C24G C30U C34U C55A],≤ 0.5
